ChEMBL document CHEMBL2146472, “Identification and development of the 1,4-benzodiazepin-2-one and quinazoline-2,4-dione scaffolds as submicromolar inhibitors of HAT” (2012)
Converted amounts (≈) assume the structure as drawn. The source made the active and inactive calls. The calls are words filed in the database; no cut-off is given here.

Test system: Trypanosoma brucei brucei
Assay: Antitrypanosomal activity against bloodstream form of Trypanosoma brucei brucei S427 after 48 hrs by Alamar Blue assay
Format: functional
Procedure, shortened: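 T. b. brucei S427 cultured in HMI-9 with 20% […] FCS, 37 °C, 5% CO2. Compounds from 0.1 M DMSO stocks diluted in HMI-9 (top wells 50, 200 or 400 μM), serially diluted; cells added at 2 × 10⁴ cells/mL. 48 h incubation, then resazurin (Alamar Blue) for further 24 h; fluorescence ex 530/em 590 nm. MIC determined in duplicate.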

`O=C1c2cc(Cl)ccc2N(Cc2ccccc2)C(=O)CN1CC1CCNCC1` gave an MIC (S427, 48 h) of 125 µM (≈ 49.7 µg/mL).
Work on `CC(C)(C)OC(=O)N1CCC(Cn2c(=O)c3cc(Cl)ccc3n(Cc3ccccc3-c3ccccc3)c2=O)CC1` yielded an MIC (S427, 48 h) of 7.8 µM (≈ 4.37 µg/mL).
With `O=C1c2ccccc2N(CC2CC2)C(=O)CN1CC1CCCCC1` the MIC (S427, 48 h) was 62.5 µM (≈ 20.4 µg/mL).
For `C=CCN1C(=O)CN(CC2CCNCC2)C(=O)c2cc(Cl)ccc21`, the MIC (S427, 48 h) was 250 µM (≈ 87 µg/mL).
Compound `O=c1c2cc(Cl)ccc2n(Cc2ccccc2)c(=O)n1CC1CCCCC1` has an MIC (S427, 48 h) of 62.5 µM (≈ 23.9 µg/mL).
For `O=C1c2ccccc2N(Cc2ccccc2-c2ccccc2)C(=O)CN1CC1CCNCC1`, the MIC (S427, 48 h) was 31.2 µM (≈ 13.7 µg/mL).
In the case of `CCCN1C(=O)CN(CC2CCCCC2)C(=O)c2cc(Cl)ccc21`, the MIC (S427, 48 h) is reported as 31.2 µM (≈ 10.9 µg/mL).
In the case of `CCN1C(=O)CN(CC2CCCCC2)C(=O)c2ccccc21`, the MIC (S427, 48 h) is reported as 62.5 µM (≈ 18.8 µg/mL).
`O=c1c2cc(Cl)ccc2n(Cc2ccccc2-c2ccccc2)c(=O)n1CC1CCCCC1` gave an MIC (S427, 48 h) of 62.5 µM (≈ 28.7 µg/mL).
`CN1C(=O)CN(CC2CCNCC2)C(=O)c2ccccc21` was tested, and the MIC was “inactive”.
Work on `CCOC(=O)Cn1c(=O)n(CC2CCCCC2)c(=O)c2cc(Cl)ccc21` yielded an MIC (S427, 48 h) of 250 µM (≈ 94.7 µg/mL).
For `O=C1c2ccccc2N(Cc2ccccc2)C(=O)CN1CC1CCCCC1`, the MIC (S427, 48 h) was 31.2 µM (≈ 11.3 µg/mL).
Compound `CCn1c(=O)n(CC2CCCCC2)c(=O)c2cc(Cl)ccc21` has an MIC (S427, 48 h) of 15.6 µM (≈ 5 µg/mL).
For `CCOC(=O)Cn1c(=O)n(CC2CCCCC2)c(=O)c2ccccc21`, the MIC (S427, 48 h) was 31.2 µM (≈ 10.8 µg/mL).
Work on `O=c1c2ccccc2n(Cc2ccccc2-c2ccccc2)c(=O)n1CC1CCCCC1` yielded an MIC (S427, 48 h) of 7.8 µM (≈ 3.31 µg/mL).
For `CCCCN1C(=O)CN(CC2CCCCC2)C(=O)c2cc(Cl)ccc21`, the MIC (S427, 48 h) was 15.6 µM (≈ 5.66 µg/mL).
`O=c1c2ccccc2n(Cc2ccccc2-c2ccccc2)c(=O)n1CC1CCNCC1` was tested, and the MIC (S427, 48 h) was 3.9 µM (≈ 1.66 µg/mL).
For `Cn1c(=O)n(CC2CCCCC2)c(=O)c2ccccc21`, the MIC (S427, 48 h) was 62.5 µM (≈ 17 µg/mL).
Work on `Cn1c(=O)n(CC2CCCCC2)c(=O)c2cc(Cl)ccc21` yielded an MIC (S427, 48 h) of 31.2 µM (≈ 9.57 µg/mL).
With `CC(C)(C)OC(=O)N1CCC(Cn2c(=O)c3ccccc3n(Cc3ccccc3-c3ccccc3)c2=O)CC1` the MIC (S427, 48 h) was 125 µM (≈ 65.7 µg/mL).
`CC(C)(C)OC(=O)N1CCC(Cn2c(=O)c3cc(Cl)ccc3n(Cc3ccc(-c4ccccc4)cc3)c2=O)CC1` showed an MIC (S427, 48 h) of 125 µM (≈ 70 µg/mL).
For `C=CCN1C(=O)CN(CC2CCNCC2)C(=O)c2ccccc21`, the MIC was “inactive”.
`CCCCN1C(=O)CN(CC2CCNCC2)C(=O)c2cc(Cl)ccc21` gave an MIC (S427, 48 h) of 250 µM (≈ 91 µg/mL).
In the case of `O=C(O)CN1C(=O)CN(CC2CCCCC2)C(=O)c2cc(Cl)ccc21`, the MIC is reported as “inactive”.
In the case of `O=C1c2cc(Cl)ccc2N(Cc2ccccc2)C(=O)CN1CC1CCCCC1`, the MIC (S427, 48 h) is reported as 15.6 µM (≈ 6.19 µg/mL).
In the case of `CCN1C(=O)CN(CC2CCCCC2)C(=O)c2cc(Cl)ccc21`, the MIC (S427, 48 h) is reported as 62.5 µM (≈ 20.9 µg/mL).
Work on `O=C1c2cc(Cl)ccc2N(Cc2ccc(-c3ccccc3)cc2)C(=O)CN1CC1CCCCC1` yielded an MIC (S427, 48 h) of 3.9 µM (≈ 1.84 µg/mL).
Compound `CCn1c(=O)n(CC2CCCCC2)c(=O)c2ccccc21` has an MIC (S427, 48 h) of 31.2 µM (≈ 8.93 µg/mL).
With `O=c1c2cc(Cl)ccc2n(Cc2ccccc2-c2ccccc2)c(=O)n1CC1CCNCC1` the MIC (S427, 48 h) was 0.97 µM (≈ 0.446 µg/mL).
With `CN1C(=O)CN(CC2CCCCC2)C(=O)c2ccccc21` the MIC (S427, 48 h) was 125 µM (≈ 35.8 µg/mL).
`C=CCN1C(=O)CN(CC2CCCCC2)C(=O)c2cc(Cl)ccc21` was tested, and the MIC (S427, 48 h) was 62.5 µM (≈ 21.7 µg/mL).
`O=c1c2cc(Cl)ccc2n(Cc2ccccc2)c(=O)n1CC1CCNCC1` gave an MIC (S427, 48 h) of 15.6 µM (≈ 5.99 µg/mL).
For `CCOC(=O)CN1C(=O)CN(CC2CCCCC2)C(=O)c2cc(Cl)ccc21`, the MIC (S427, 48 h) was 62.5 µM (≈ 24.6 µg/mL).
Work on `CCCCN1C(=O)CN(CC2CCNCC2)C(=O)c2ccccc21` yielded an MIC (S427, 48 h) of 62.5 µM (≈ 20.6 µg/mL).
In the case of `CN1C(=O)CN(CC2CCCCC2)C(=O)c2cc(Cl)ccc21`, the MIC (S427, 48 h) is reported as 62.5 µM (≈ 20.1 µg/mL).
`O=C1c2cc(Cl)ccc2N(CC2CC2)C(=O)CN1CC1CCCCC1` showed an MIC (S427, 48 h) of 31.2 µM (≈ 11.3 µg/mL).
In the case of `O=C1c2cc(Cl)ccc2N(Cc2ccccc2-c2ccccc2)C(=O)CN1CC1CCNCC1`, the MIC (S427, 48 h) is reported as 7.8 µM (≈ 3.7 µg/mL).
Work on `O=C1c2cc(Cl)ccc2N(Cc2ccccc2-c2ccccc2)C(=O)CN1CC1CCCCC1` yielded an MIC (S427, 48 h) of 7.8 µM (≈ 3.69 µg/mL).
In the case of `O=C(O)CN1C(=O)CN(CC2CCCCC2)C(=O)c2ccccc21`, the MIC is reported as “inactive”.
`O=C1c2ccccc2N(Cc2ccccc2-c2ccccc2)C(=O)CN1CC1CCCCC1` gave an MIC (S427, 48 h) of 125 µM (≈ 54.8 µg/mL).
Compound `O=c1c2cc(Cl)ccc2n(Cc2ccc(-c3ccccc3)cc2)c(=O)n1CC1CCCCC1` has an MIC (S427, 48 h) of 125 µM (≈ 57.4 µg/mL).
Compound `CCCCn1c(=O)n(CC2CCCCC2)c(=O)c2cc(Cl)ccc21` has an MIC (S427, 48 h) of 62.5 µM (≈ 21.8 µg/mL).
For `CCOC(=O)CN1C(=O)CN(CC2CCCCC2)C(=O)c2ccccc21`, the MIC (S427, 48 h) was 125 µM (≈ 44.8 µg/mL).
`CN1C(=O)CN(CC2CCNCC2)C(=O)c2cc(Cl)ccc21` was tested, and the MIC was “inactive”.
With `C=CCN1C(=O)CN(CC2CCCCC2)C(=O)c2ccccc21` the MIC (S427, 48 h) was 125 µM (≈ 39.1 µg/mL).
Compound `O=c1c2ccccc2n(Cc2ccccc2)c(=O)n1CC1CCCCC1` has an MIC (S427, 48 h) of 15.6 µM (≈ 5.44 µg/mL).
For `CCCCN1C(=O)CN(CC2CCCCC2)C(=O)c2ccccc21`, the MIC (S427, 48 h) was 31.2 µM (≈ 10.3 µg/mL).
With `O=C1c2ccccc2N(Cc2ccc(-c3ccccc3)cc2)C(=O)CN1CC1CCCCC1` the MIC (S427, 48 h) was 7.8 µM (≈ 3.42 µg/mL).
In the case of `O=c1c2cc(Cl)ccc2n(Cc2ccc(-c3ccccc3)cc2)c(=O)n1CC1CCNCC1`, the MIC (S427, 48 h) is reported as 0.97 µM (≈ 0.446 µg/mL).
With `CC(C)(C)OC(=O)N1CCC(Cn2c(=O)c3cc(Cl)ccc3n(Cc3ccccc3)c2=O)CC1` the MIC (S427, 48 h) was 62.5 µM (≈ 30.2 µg/mL).
In the case of `O=C1c2ccccc2N(Cc2ccccc2)C(=O)CN1CC1CCNCC1`, the MIC (S427, 48 h) is reported as 250 µM (≈ 90.9 µg/mL).
In the case of `CCCN1C(=O)CN(CC2CCCCC2)C(=O)c2ccccc21`, the MIC (S427, 48 h) is reported as 62.5 µM (≈ 19.7 µg/mL).
